Like-named read-outs stand apart in the source and are kept apart here.
Tests used:
[1] = test system: breast cancer resistance protein; details: drug interactions; cited from earlier work
[2] = format: in vivo, human; details: for CL/F, Maximum / CL/F, Mean / CL/F, Median / CL/F, Minimum / Vc/F, Maximum / Vc/F, Mean / Vc/F, Median / Vc/F, Minimum: Bayesian-estimated; for AUC / concentration at 24 h: human, plasma, oral; for concentration at 24 h: 24 h postdose on day 1
Procedure, shortened: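 Ensitrelvir was dosed once daily, 375 mg on day 1 then 125 mg on days 2–5, or 750/250 mg. A population PK model was fitted to 8034 plasma concentrations from 2060 healthy and SARS-CoV-2-infected participants: two-compartment, first-order absorption, with covariates tested on CL/F. Empirical Bayesian estimates from the final model were used to calculate individual exposures for SCORPIO-SR phase III participants.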

[3] = 125 mg group: 375 mg on day 1 and 125 mg on days 2–5
[4] = 125 mg group: 375 mg on day 1 and 125 mg on days 2–5, day 1
[5] = 125 mg group: 375 mg on day 1 and 125 mg on days 2–5, day 5
[6] = 250 mg group: 750 mg on day 1 and 250 mg on days 2–5
[7] = 250 mg group: 750 mg on day 1 and 250 mg on days 2–5, day 1
[8] = 250 mg group: 750 mg on day 1 and 250 mg on days 2–5, day 5

## Cn1cnc(Cn2c(=O)[nH]/c(=N\c3cc4cn(C)nc4cc3Cl)n(Cc3cc(F)c(F)cc3F)c2=O)n1 [ensitrelvir]
[1]
  inhibition of breast cancer resistance protein: inhibits
[2]; [3]
  Entire AUC, Maximum: 4429 µg·h/mL
  Entire AUC, Minimum: 1404 µg·h/mL
  Entire Cmax, Maximum: 46.8 µg/mL
  Entire Cmax, Minimum: 14.3 µg/mL
  CL/F, Maximum: 0.400 L/h
  CL/F, Mean: 0.216 L/h
  CL/F, Median: 0.212 L/h
  CL/F, Minimum: 0.116 L/h
  Vc/F, Maximum: 34.4 L
  Vc/F, Mean: 15.1 L
  Vc/F, Median: 14.7 L
  Vc/F, Minimum: 7.66 L
[2]; [4]
  AUC_d1, Maximum: 784.7 µg·h/mL
  AUC_d1, Minimum: 127.0 µg·h/mL
  Cmax_d1, Maximum: 41.0 µg/mL
  Cmax_d1, Mean: 23.4 µg/mL
  Cmax_d1, Median: 22.9 µg/mL
  Cmax_d1, Minimum: 10.3 µg/mL
[2]; [5]
  AUC_d5, Maximum: 1156 µg·h/mL
  AUC_d5, Minimum: 224.5 µg·h/mL
  Cmax_d5, Maximum: 46.8 µg/mL
  Cmax_d5, Mean: 26.6 µg/mL
  Cmax_d5, Median: 26.2 µg/mL
  Cmax_d5, Minimum: 14.3 µg/mL
[2]; [6]
  Entire AUC, Maximum: 9652 µg·h/mL
  Entire AUC, Minimum: 3090 µg·h/mL
  Entire Cmax, Maximum: 104 µg/mL
  Entire Cmax, Minimum: 31.9 µg/mL
  CL/F, Maximum: 0.353 L/h
  CL/F, Mean: 0.201 L/h
  CL/F, Median: 0.198 L/h
  CL/F, Minimum: 0.0963 L/h
  Vc/F, Maximum: 28.1 L
  Vc/F, Mean: 14.5 L
  Vc/F, Median: 14.1 L
  Vc/F, Minimum: 7.31 L
[2]; [7]
  AUC_d1, Maximum: 1617 µg·h/mL
  AUC_d1, Minimum: 375.0 µg·h/mL
  Cmax_d1, Maximum: 86.9 µg/mL
  Cmax_d1, Mean: 48.9 µg/mL
  Cmax_d1, Median: 47.7 µg/mL
  Cmax_d1, Minimum: 24.9 µg/mL
[2]; [8]
  AUC_d5, Maximum: 2502 µg·h/mL
  AUC_d5, Minimum: 615.4 µg·h/mL
  Cmax_d5, Maximum: 104 µg/mL
  Cmax_d5, Mean: 56.4 µg/mL
  Cmax_d5, Median: 55.1 µg/mL
  Cmax_d5, Minimum: 31.9 µg/mL
[2]; AUC_d1, Mean, 125 mg group: 375 mg on day 1 and 125 mg on days 2–5, day 1
  AUC: 438 µg·h/mL
[2]; AUC_d1, Mean, 250 mg group: 750 mg on day 1 and 250 mg on days 2–5, day 1
  AUC: 910 µg·h/mL
[2]; AUC_d1, Median, 125 mg group: 375 mg on day 1 and 125 mg on days 2–5, day 1
  AUC: 432 µg·h/mL
[2]; AUC_d1, Median, 250 mg group: 750 mg on day 1 and 250 mg on days 2–5, day 1
  AUC: 887 µg·h/mL
[2]; AUC_d5, Mean, 125 mg group: 375 mg on day 1 and 125 mg on days 2–5, day 5
  AUC: 578 µg·h/mL
[2]; AUC_d5, Mean, 250 mg group: 750 mg on day 1 and 250 mg on days 2–5, day 5
  AUC: 1230 µg·h/mL
[2]; AUC_d5, Median, 125 mg group: 375 mg on day 1 and 125 mg on days 2–5, day 5
  AUC: 568 µg·h/mL
[2]; AUC_d5, Median, 250 mg group: 750 mg on day 1 and 250 mg on days 2–5, day 5
  AUC: 1200 µg·h/mL
[2]; C24_d1, Maximum, 125 mg group: 375 mg on day 1 and 125 mg on days 2–5
  concentration at 24 h: 27.6 µg/mL
[2]; C24_d1, Maximum, 250 mg group: 750 mg on day 1 and 250 mg on days 2–5
  concentration at 24 h: 61 µg/mL
[2]; C24_d1, Mean, 125 mg group: 375 mg on day 1 and 125 mg on days 2–5
  concentration at 24 h: 16.6 µg/mL
[2]; C24_d1, Mean, 250 mg group: 750 mg on day 1 and 250 mg on days 2–5
  concentration at 24 h: 34.8 µg/mL
